According to ChEMBL document CHEMBL2346506, “Cytotoxicity and modulation of cancer-related signaling by (Z)- and (E)-3,4,3',5'-tetramethoxystilbene isolated from Eugenia rigida” (J Nat Prod, 2013):
The source made the active and inactive calls. The rule behind the calls is not given here.

Columns and labels:
[1] = target: Myc proto-oncogene protein (Homo sapiens) (UniProt P01106); test: Inhibition of Myc signaling pathway in human HeLa cells assessed as measured as lowest concentration required 50 to 60 % inhibition of PMA induced luciferase treated 30 mins before induction; type: cell-based
Sequence of Myc proto-oncogene protein (Homo sapiens) (P01106 whole entry): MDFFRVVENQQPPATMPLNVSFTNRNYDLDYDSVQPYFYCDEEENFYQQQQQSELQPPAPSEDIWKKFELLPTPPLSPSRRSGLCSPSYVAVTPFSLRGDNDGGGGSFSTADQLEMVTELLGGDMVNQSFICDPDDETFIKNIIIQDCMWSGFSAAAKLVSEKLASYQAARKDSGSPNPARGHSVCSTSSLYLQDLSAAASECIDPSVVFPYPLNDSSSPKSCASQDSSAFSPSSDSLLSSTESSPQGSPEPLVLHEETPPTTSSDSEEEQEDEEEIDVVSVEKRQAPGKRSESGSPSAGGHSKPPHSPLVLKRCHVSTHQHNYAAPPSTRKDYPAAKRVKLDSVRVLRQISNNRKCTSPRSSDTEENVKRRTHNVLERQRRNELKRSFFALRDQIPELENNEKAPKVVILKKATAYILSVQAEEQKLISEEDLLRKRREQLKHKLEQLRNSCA
Procedure, shortened: (§1)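 Reporter assay in cells transfected with pathway luciferase plasmids. Cells plated at 0.015 × 10⁶ per well in 10% FBS, switched after 24 h to DMEM with 1% FBS, then transfected. 24 h after transfection, compound (final 40, 60, 80 or 100 μM) was added, followed 30 min later by inducer (IL-6, TGF-β, wnt3a or PMA). Luciferase was read 4 or 6 h after induction (6 h for Notch, Wnt, Hedgehog). Value is the IC50 or the lowest concentration giving maximal 50–60% inhibition; two independent experiments.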

[2] = Inhibition of E2F signaling pathway in human HeLa cells assessed as inhibition of PMA induced luciferase at 100 uM treated 30 mins before induction; type: cell-based; procedure, shortened: as §1
Vero = test: Cytotoxicity against african green monkey Vero cells assessed as growth inhibition measured after 48 hrs by Neutral Red dye assay; conditions: Chlorocebus sabaeus
[3] = Inhibition of NFkappaB signaling pathway in human HeLa cells assessed as inhibition of PMA induced luciferase treated 30 mins before induction; type: cell-based; procedure, shortened: as §1
SK-MEL = test: Cytotoxicity against human SK-MEL cells assessed as growth inhibition measured after 48 hrs by Neutral Red dye assay
[4] = Inhibition of AP1 signaling pathway in human HeLa cells assessed as inhibition of PMA induced luciferase at 100 uM treated 30 mins before induction; type: cell-based; procedure, shortened: as §1
BT-549 [5] = test: Cytotoxicity against human BT549 cells assessed as growth inhibition measured at 100 uM after 48 hrs by Neutral Red dye assay
LLC-PK1 = test: Cytotoxicity against pig LLC-PK1 cells assessed as growth inhibition measured after 48 hrs by Neutral Red dye assay; conditions: Sus scrofa, LLC-PK1, 48 h
KB [6] = test: Cytotoxicity against human KB cells assessed as growth inhibition measured at 100 uM after 48 hrs by Neutral Red dye assay
SK-OV-3 [7] = test: Cytotoxicity against human SKOV3 cells assessed as growth inhibition measured after 48 hrs by Neutral Red dye assay; conditions: SK-OV-3, 48 h
[8] = Inhibition of Hedgehog signaling pathway in human HeLa cells assessed as measured as lowest concentration required 50 to 60 % inhibition of PMA induced luciferase treated 30 mins before induction; type: cell-based; procedure, shortened: as §1
[9] = target: Forkhead box protein O1 (Homo sapiens) (UniProt Q12778); test: Inhibition of FoxO signaling pathway in human HeLa cells assessed as inhibition of luciferase at 100 uM […]; type: cell-based
Sequence of Forkhead box protein O1 (Homo sapiens) (Q12778 whole entry): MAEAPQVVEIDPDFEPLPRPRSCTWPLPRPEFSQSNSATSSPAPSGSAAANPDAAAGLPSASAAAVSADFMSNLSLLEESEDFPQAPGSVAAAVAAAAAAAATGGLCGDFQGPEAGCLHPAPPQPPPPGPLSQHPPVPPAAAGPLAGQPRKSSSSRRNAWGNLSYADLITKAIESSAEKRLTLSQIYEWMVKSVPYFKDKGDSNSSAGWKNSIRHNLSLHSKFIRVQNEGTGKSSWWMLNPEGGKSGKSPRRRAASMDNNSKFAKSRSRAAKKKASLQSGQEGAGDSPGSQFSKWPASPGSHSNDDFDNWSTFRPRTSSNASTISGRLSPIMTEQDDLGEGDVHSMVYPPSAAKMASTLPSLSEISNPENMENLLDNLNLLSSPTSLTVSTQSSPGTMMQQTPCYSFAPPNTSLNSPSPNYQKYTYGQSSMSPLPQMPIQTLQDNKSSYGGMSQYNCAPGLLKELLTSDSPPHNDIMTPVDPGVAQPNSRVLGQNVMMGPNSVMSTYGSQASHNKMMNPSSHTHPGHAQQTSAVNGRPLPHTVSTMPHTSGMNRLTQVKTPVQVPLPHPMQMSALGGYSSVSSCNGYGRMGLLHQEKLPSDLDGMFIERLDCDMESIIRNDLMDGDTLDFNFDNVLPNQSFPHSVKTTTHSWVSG

HL-60 [10] = test: Cytotoxicity against human HL60 cells assessed as growth inhibition measured after 48 hrs by XTT assay; type: functional, cell-based; conditions: HL-60, 48 h
HeLa [11] = test: Inhibition of Stat3 signaling pathway in human HeLa cells assessed as measured as lowest concentration required 50 to 60 % inhibition of IL-6 induced luciferase treated 30 mins before induction; type: functional; procedure, shortened: as §1
[12] = Inhibition of Wnt signaling pathway in human HeLa cells assessed as inhibition of Wnt3a induced luciferase treated 30 mins before induction; type: cell-based; procedure, shortened: as §1
HeLa [13] = test: Inhibition of smad3/4 signaling pathway in human HeLa cells assessed as inhibition of TGF-beta induced luciferase treated 30 mins before induction; type: functional, cell-based; procedure, shortened: as §1
HeLa [14] = test: Cytotoxicity against human HeLa cells assessed as growth inhibition measured at 100 uM after 48 hrs by Neutral Red dye assay
HeLa [15] = test: Inhibition of smad3/4 signaling pathway in human HeLa cells assessed as measured as lowest concentration required 50 to 60 % inhibition of TGF-beta induced luciferase treated 30 mins before induction; type: functional; procedure, shortened: as §1
[16] = Inhibition of Notch signaling pathway in human HeLa cells assessed as measured as lowest concentration required 50 to 60 % inhibition of PMA induced luciferase treated 30 mins before induction; type: cell-based; procedure, shortened: as §1
[17] = Inhibition of Notch signaling pathway in human HeLa cells assessed as inhibition of PMA induced luciferase treated 30 mins before induction; type: cell-based; procedure, shortened: as §1
[18] = Inhibition of Ets signaling pathway in human HeLa cells assessed as measured as lowest concentration required 50 to 60 % inhibition of PMA induced luciferase treated 30 mins before induction; type: cell-based; procedure, shortened: as §1
HeLa [19] = test: Inhibition of Stat3 signaling pathway in human HeLa cells assessed as inhibition of IL-6 induced luciferase treated 30 mins before induction; type: functional, cell-based; procedure, shortened: as §1
[20] = Inhibition of Ets signaling pathway in human HeLa cells assessed as inhibition of PMA induced luciferase treated 30 mins before induction; type: cell-based; procedure, shortened: as §1
[21] = Inhibition of NFkappaB signaling pathway in human HeLa cells assessed as measured as lowest concentration required 50 to 60 % inhibition of PMA induced luciferase treated 30 mins before induction; type: cell-based; procedure, shortened: as §1
[22] = Inhibition of Hedgehog signaling pathway in human HeLa cells assessed as inhibition of PMA induced luciferase treated 30 mins before induction; type: cell-based
Procedure, shortened: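 HeLa cells plated at 0.015 × 10⁶/well in 10% FBS medium, switched after 24 h to DMEM with 1% FBS, then transfected with a Hedgehog luciferase reporter. After 24 h, compounds were added at 40, 60, 80 or 100 μM final, 30 min before PMA. Luciferase was read 6 h later. The value is the IC50 or lowest concentration giving maximal 50–60% inhibition, from two independent experiments.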

[23] = Inhibition of Wnt signaling pathway in human HeLa cells assessed as measured as lowest concentration required 50 to 60 % inhibition of Wnt3a induced luciferase treated 30 mins before induction; type: cell-based; procedure, shortened: as §1
SK-OV-3 [24] = test: Cytotoxicity against human SKOV3 cells assessed as growth inhibition measured at 100 uM after 48 hrs by […] assay; type: functional, cell-based
KB [25] = test: Cytotoxicity against human KB cells assessed as growth inhibition measured after 48 hrs by Neutral Red dye assay
HL-60 [26] = test: Inhibition of PMA induced ROS generation in human HL60 cells assessed as inhibition of ROA mediated oxidation of DCFH at 100 uM; type: functional, cell-based
Procedure, shortened: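 HL-60 cells (0.8 × 10⁶/mL) in RPMI-1640 with 10% FBS were pretreated 30 min with compound (0.4–100 μM). PMA (100 ng/mL) was then added for 30 min, followed by DCFH-DA (5 μg/mL) for 15 min. DCF fluorescence read at Ex 485 / Em 530 nm and compared with vehicle control. Trolox served as positive control.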

[27] = Inhibition of AP1 signaling pathway in human HeLa cells assessed as inhibition of PMA induced luciferase treated 30 mins before induction; type: cell-based; procedure, shortened: as §1
[28] = target: T1, Nitric oxide synthase, inducible (Mus musculus) (UniProt P29477); test: Inhibition of iNOS in LPS-induced mouse RAW264.7 cells assessed as inhibition of […] up to 33.3 uM measured after 24 hrs; type: cell-based
T1 sequence (whole entry): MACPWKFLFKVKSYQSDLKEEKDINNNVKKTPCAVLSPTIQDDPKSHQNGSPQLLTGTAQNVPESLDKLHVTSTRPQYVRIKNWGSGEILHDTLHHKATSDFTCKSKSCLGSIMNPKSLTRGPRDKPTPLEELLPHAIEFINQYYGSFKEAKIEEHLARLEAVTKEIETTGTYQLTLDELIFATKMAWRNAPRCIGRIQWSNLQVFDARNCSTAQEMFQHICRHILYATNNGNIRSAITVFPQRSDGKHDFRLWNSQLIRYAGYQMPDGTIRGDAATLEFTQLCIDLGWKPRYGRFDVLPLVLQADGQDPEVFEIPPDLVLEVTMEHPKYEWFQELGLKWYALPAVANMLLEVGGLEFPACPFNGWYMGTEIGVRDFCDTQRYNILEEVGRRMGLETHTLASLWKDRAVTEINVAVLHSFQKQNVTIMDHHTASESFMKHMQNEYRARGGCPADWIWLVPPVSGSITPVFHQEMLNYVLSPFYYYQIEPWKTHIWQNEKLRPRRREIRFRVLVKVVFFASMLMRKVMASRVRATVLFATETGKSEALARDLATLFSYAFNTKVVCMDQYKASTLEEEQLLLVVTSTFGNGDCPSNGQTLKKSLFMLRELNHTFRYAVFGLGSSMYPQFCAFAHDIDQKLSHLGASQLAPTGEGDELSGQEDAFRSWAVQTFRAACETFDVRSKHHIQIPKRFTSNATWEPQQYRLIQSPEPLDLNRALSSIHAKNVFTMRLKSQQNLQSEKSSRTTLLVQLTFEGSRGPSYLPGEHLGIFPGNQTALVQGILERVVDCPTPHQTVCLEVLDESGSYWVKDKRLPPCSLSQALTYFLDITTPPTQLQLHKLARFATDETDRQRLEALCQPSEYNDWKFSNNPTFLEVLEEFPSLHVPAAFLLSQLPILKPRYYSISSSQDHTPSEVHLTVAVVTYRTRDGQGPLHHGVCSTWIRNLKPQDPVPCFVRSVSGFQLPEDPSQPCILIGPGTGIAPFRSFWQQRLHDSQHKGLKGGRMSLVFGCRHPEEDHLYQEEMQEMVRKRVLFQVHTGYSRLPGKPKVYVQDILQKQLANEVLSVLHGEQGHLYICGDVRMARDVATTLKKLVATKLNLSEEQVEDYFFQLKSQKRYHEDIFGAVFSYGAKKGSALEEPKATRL
Procedure, shortened: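 RAW 264.7 macrophages seeded at 50 000 per well and grown 24 h. Compound added 30 min before LPS (5 μg/mL), then cells incubated a further 24 h. Nitrite in the supernatant measured with Griess reagent relative to vehicle control. Parthenolide served as positive control; cytotoxicity checked in parallel.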

[29] = Inhibition of Hedgehog signaling pathway in human HeLa cells assessed as inhibition of PMA induced luciferase at 100 uM treated 30 mins before induction; type: cell-based; procedure, shortened: as §1
[30] = Inhibition of AP1 signaling pathway in human HeLa cells assessed as measured as lowest concentration required 50 to 60 % inhibition of PMA induced luciferase treated 30 mins before induction; type: cell-based; procedure, shortened: as §1
HeLa [31] = test: Cytotoxicity against human HeLa cells assessed as growth inhibition measured after 48 hrs by Neutral Red dye assay
BT-549 [32] = test: Cytotoxicity against human BT549 cells assessed as growth inhibition measured after 48 hrs by Neutral Red dye assay; conditions: BT-549, 48 h

## Oc1ccc(/C=C/c2cc(O)cc(O)c2)cc1 [RESVERATROL]
[1]
  MED: 55 µM
[2]
  inhibition: < 40%
Vero
  IC50: 73.6 µM
[3]
  IC50: 50 µM
SK-MEL
  IC50: 47.3 µM
[4]
  inhibition: < 40%
BT-549 [5]
  growth inhibition (GI): inactive
LLC-PK1
  IC50: 52.5 µM
KB [6]
  growth inhibition (GI): inactive
SK-OV-3 [7]
  IC50: 113 µM
[8]
  MED: 40 µM
[9]
  inhibition: < 40%
HL-60 [10]
  IC50: 31.8 µM
HeLa [11]
  MED: 53 µM
[12]
  IC50: 60 µM
HeLa [13]
  IC50: 50 µM
HeLa [14]
  growth inhibition (GI): inactive
HeLa [15]
  MED: 33 µM
[16]
  MED: 40 µM
[17]
  IC50: 40 µM
[18]
  MED: 55 µM
HeLa [19]
  IC50: 70 µM
[20]
  IC50: 50 µM
[21]
  MED: 60 µM
[22]
  IC50: 40 µM
[23]
  MED: 70 µM

## COc1cc(/C=C\c2ccc(OC)c(OC)c2)cc(OC)c1 [(Z)-3,4,3',5'-TETRAMETHOXYSTILBENE]
SK-OV-3 [24]
  growth inhibition (GI): inactive
KB [25]
  IC50: 4.3 µM
[1]
  MED: 65 µM
[2]
  inhibition: < 40%
Vero
  IC50: > 33.3 µM
HL-60 [26]
  inhibition: inactive
[3]
  IC50: 80 µM
SK-MEL
  IC50: 4.3 µM
LLC-PK1
  IC50: 6 µM
[27]
  IC50: 80 µM
[9]
  inhibition: < 40%
HL-60 [10]
  IC50: 4.3 µM
HeLa [11]
  MED: 77 µM
[12]
  IC50: 40 µM
[28]
  inhibition: inactive
HeLa [13]
  IC50: 40 µM
[29]
  inhibition: < 40%
[30]
  MED: 80 µM
HeLa [15]
  MED: 55 µM
[16]
  MED: 40 µM
HeLa [31]
  IC50: 3.6 µM
[17]
  IC50: 40 µM
[18]
  MED: 65 µM
HeLa [19]
  IC50: 50 µM
[20]
  IC50: 40 µM
BT-549 [32]
  IC50: 4 µM
[21]
  MED: 80 µM
[23]
  MED: 50 µM
